Data published in PubChem BioAssay AID624077 (The Scripps Research Institute Molecular Screening Center, 2012).

Molecular target: Monoacylglycerol lipase ABHD6 (Mus musculus) (UniProt Q8R2Y0)
Assay: liver ABHD6 blockade after oral dosing – gel-based competitive ABPP, fluorescence, mouse, powder samples, in vivo study for DAGLb inhibitor project, late-stage follow-up (AID 624077)
Settings: C57BL mice oral dosing, stronger effect = higher value
How it was run: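 Assay system: C57BL mouse liver membranes, ABHD6; also added: HT-01 probe, 1 µM final; timing: 4 h oral dose-to-liver-harvest, 30 min 37 °C probe labelling; technique: in-gel fluorescence after SDS-PAGE; benchmarks: high control vehicle-treated liver, low control blank-gel background; replication: one mouse per dose group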

[1] = measured here: ABHD6 inhibition at 1 mg/kg
[2] = measured here: ABHD6 inhibition at 5 mg/kg

Monoacylglycerol lipase ABHD6 (Mus musculus), sequence (Q8R2Y0 whole entry, looked up): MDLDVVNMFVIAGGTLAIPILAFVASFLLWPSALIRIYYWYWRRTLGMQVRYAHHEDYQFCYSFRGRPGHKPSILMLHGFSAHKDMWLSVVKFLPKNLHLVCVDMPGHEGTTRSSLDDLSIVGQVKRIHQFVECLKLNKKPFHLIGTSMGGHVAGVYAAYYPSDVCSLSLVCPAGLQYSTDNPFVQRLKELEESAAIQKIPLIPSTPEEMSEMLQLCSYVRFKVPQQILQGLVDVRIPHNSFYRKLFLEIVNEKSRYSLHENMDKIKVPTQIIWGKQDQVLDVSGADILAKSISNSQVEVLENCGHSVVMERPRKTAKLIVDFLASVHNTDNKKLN

Structure (SMILES)	inhibition	inhibition [1]	inhibition [2]
O=C(N1CCCCC1Cc1ccccc1)n1cc(-c2ccc(-c3ccccc3)cc2)nn1 (centres undefined)	100%	100%	100%
COc1ccccc1-c1ccc(-c2cn(C(=O)N3CCCCC3Cc3ccccc3)nn2)cc1 (centres undefined)	100%	90%	100%
COc1ccc(-c2ccc(-c3cn(C(=O)N4CCCCC4c4ccccc4)nn3)cc2)cc1 (centres undefined)	100%	70%	80%
